According to ChEMBL document CHEMBL4177755, “Combating Drug-Resistant Fungi with Novel Imperfectly Amphipathic Palindromic Peptides” (J Med Chem, 2018):
The source made the active and inactive calls. The rule behind the calls is not given here.

Experiments:
[1] = system: Candida albicans; experiment: Antifungal activity against Candida albicans cgmcc 2.2086 in presence of 12.5% human heat-inactivated serum by broth dilution method; type: functional
[2] = system: Candida albicans; experiment: Antifungal activity against Candida albicans cgmcc 2.2086 in presence of 50% human heat-inactivated serum by broth dilution method; type: functional
[3] = system: Lipid bilayer; experiment: Binding affinity to phosphatidylcholine/cholesterol large unilamellar vesicle assessed as induction of calcein leakage at 2 to 32 uM after 15 mins by spectrofluorophotometric method; details: 0.25 h
Outline: (§1)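 Large unilamellar vesicles were made from PG/CL/PE (2:1:7), PC/PE/PI/ergosterol (5:4:1:2) or PC/cholesterol (10:1), loaded with 70 mM calcein in Tris/NaCl/EDTA buffer at pH 7.4, frozen and thawed 20 times, and extruded through 100 nm filters. Free dye was removed by gel filtration, and peptide-induced calcein release was measured.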

[4] = system: Lipid bilayer; experiment: Binding affinity to phosphatidylglycerol/cardiolipin/phosphatidylethanolamine large unilamellar vesicle assessed as induction of calcein leakage at 2 to 32 uM after 15 mins by spectrofluorophotometric method; outline: as §1
[5] = system: Candida albicans; experiment: Antifungal activity against Candida albicans cgmcc 2.2086 in presence of 25% human heat-inactivated serum by broth dilution method; type: functional
[6] = system: HEK-293T; experiment: Cytotoxicity against HEK293T cells assessed as decrease in cell viability at 64 uM after 24 hrs by MTT assay relative to control; type: cell-based; details: human
Outline: (§2)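 MTT viability assay. RAW264.7 or HEK293T cells at (1.0−2.0) × 10^5 per well were exposed to a peptide concentration series for 24 h at 37 °C in 5% CO2. MTT was then added at 0.5 mg/mL final for 4 h; formazan was dissolved in DMSO and read at 570 nm. Results average three independent trials.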

[7] = system: RAW264.7; experiment: Cytotoxicity against mouse RAW264.7 cells assessed as decrease in cell viability at 64 uM after 24 hrs by MTT assay relative to control; type: cell-based; details: raw264.7, 24 h; outline: as §2
[8] = system: Candida albicans; experiment: Fungicidal activity against fluconazole-resistant Candida albicans 56452 at 0.5 times MFC after 30 passages; type: functional, organism-based
Outline: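 Resistance induction. C. albicans cultures were serially passaged by 100-fold dilution every 24 h in 2 mL RPMI 1640 containing sub-MFC peptide, and the MFC was retested at each passage. A control was passaged in RPMI 1640 alone.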

[9] = system: Escherichia coli; experiment: Antibacterial activity against Escherichia coli ATCC 25922 after 18 hrs in presence of 25% human heat-inactivated serum by broth dilution method; type: functional; details: ATCC 25922, 18 h
[10] = system: Candida albicans; experiment: Induction of membrane damage in Candida albicans cgmcc 2.2086 assessed as intracellular content leakage at MFC after 1 hr by transmission electron microscopy; type: functional, organism-based
Outline: (§3)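 E. coli ATCC 25922 or C. albicans cgmcc 2.2086 were treated with peptide at 1× MBC/MFC for 1 h alongside peptide-free controls, then imaged by AFM, SEM or TEM for membrane and ultrastructural changes.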

[11] = system: Candida albicans; experiment: Induction of membrane damage in Candida albicans cgmcc 2.2086 assessed as membrane creping at MFC after 1 hr by atomic force microscopy; type: functional, organism-based
Outline: (§4)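 E. coli ATCC 25922 was treated at 1× MBC and C. albicans cgmcc 2.2086 at 1× MFC, each for 1 h. Untreated control cells were processed in parallel without peptide. Surface morphology was imaged by AFM and SEM, and ultrastructure by TEM.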

[12] = system: Candida albicans; experiment: Induction of membrane damage in Candida albicans cgmcc 2.2086 assessed as membrane deformation at MFC after 1 hr by scanning electron microscopy; type: functional, organism-based; outline: as §4
[13] = system: Escherichia coli; experiment: Induction of membrane damage in Escherichia coli ATCC 25922 assessed as appearance of roughened and broken membrane at MBC after 1 hr by atomic force microscopy; type: functional, organism-based; outline: as §4
[14] = system: Candida albicans; experiment: Induction of reactive oxygen species generation in Candida albicans cgmcc 2.2086 after 1 hr by DCFH-DA dye-based spectrofluorophotometric method; type: functional, organism-based
Outline: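 E. coli ATCC 25922 and C. albicans cgmcc 2.2086 cells were exposed to a range of peptide concentrations up to 32 μM. ROS levels were read by fluorescence and expressed relative to untreated cells. Values are mean ± SEM of three independent experiments.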

[15] = system: RAW264.7; experiment: Induction of endotoxin-neutralization in mouse RAW264.7 cells assessed as inhibition of LPS-induced TNFalpha secretion at 2 uM after 18 hrs by ELISA; type: functional, cell-based
Outline: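 RAW 264.7 cells were stimulated with 50 ng/mL LPS with or without peptide at various concentrations. TNF-α in supernatants was measured by ELISA and NO by Griess reagent. Mean ± SEM of three independent experiments, compared against LPS alone.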

[16] = system: Lipid bilayer; experiment: Binding affinity to phosphatidylglycerol/cardiolipin/phosphatidylethanolamine large unilamellar vesicle assessed as induction of calcein leakage at 32 uM after 15 mins by spectrofluorophotometric method relative to control
Outline: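 Compositions were PG/CL/PE 2:1:7 w/w/w (E. coli membrane mimic; lines 4,5) and PC/PE/PI/ergosterol 5:4:1:2 w/w/w/w (fungal membrane mimic; lines 2,3). Lipids underwent 20 freeze–thaw cycles and were extruded through 100 nm filters; free calcein was removed by gel filtration.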

[17] = system: Candida albicans; experiment: Induction of membrane damage in Candida albicans cgmcc 2.2086 assessed as intracellular content leakage at MFC after 1 hr by atomic force microscopy; type: functional, organism-based; outline: as §3
[18] = system: Candida albicans; experiment: Induction of membrane damage in Candida albicans cgmcc 2.2086 assessed as membrane creping at MFC after 1 hr by scanning electron microscopy; type: functional, organism-based; outline: as §4
[19] = system: Lipopolysaccharide (LPS); experiment: Displacement of BODIPY-TR-cadaverine from Escherichia coli O111:B4 LPS at 8 uM after 1 hr by spectrofluorophotometric method relative to control
Outline: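 Fluorescence-based displacement assay: peptide displaces BODIPY-TR-cadaverine from LPS; polymyxin B served as the LPS-binding reference.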

[20] = system: Escherichia coli; experiment: Induction of cell wall permeabilization in Escherichia coli ATCC 25922 assessed as increase in NPN uptake by fluorescence spectrophotometric method; type: functional, organism-based
Outline: (§5)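 Log-phase cells at OD600 0.2 in 5 mM HEPES (pH 7.4, 5 mM glucose) were preloaded with 10 μM NPN for 30 min, then peptide was added. Fluorescence (ex 350/em 420 nm) was followed until it plateaued and converted to % NPN uptake against initial and maximal fluorescence. Triplicate.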

[21] = system: Escherichia coli; experiment: Antibacterial activity against Escherichia coli ATCC 25922 after 18 hrs in presence of 12.5% human heat-inactivated serum by broth dilution method; type: functional; details: ATCC 25922, 18 h
[22] = system: RAW264.7; experiment: Immunostimulatory activity in mouse RAW264.7 cells assessed as induction of TNFalpha secretion by ELISA; type: cell-based
Outline: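 RAW 264.7 macrophages were exposed to peptide at various concentrations. TNF-α in culture supernatants was measured by ELISA and NO by Griess reagent. Values are means ± SEM of three independent experiments.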

[23] = system: Candida albicans; experiment: Induction of cell wall permeabilization in Candida albicans cgmcc 2.2086 assessed as increase in NPN uptake by fluorescence spectrophotometric method; type: functional, organism-based; outline: as §5
[24] = system: Candida albicans; experiment: Induction of reactive oxygen species generation in Candida albicans cgmcc 2.2086 at 32 uM after 1 hr by DCFH-DA dye-based spectrofluorophotometric method relative to control; type: functional
Outline: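 Intracellular ROS in peptide-treated cells were compared with untreated cells; values are mean ± SEM of three independent experiments.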

[25] = system: Escherichia coli; experiment: Change in membrane morphology in Escherichia coli ATCC 25922 assessed as loss of intracellular contents at MBC after 1 hr by transmission electron microscopy; type: functional, organism-based; outline: as §3

For `CC[C@H](C)[C@H](NC(=O)CN)C(=O)NCC(=O)N[C@@H](C)C(=O)N[C@H](C(=O)N[C@@H](CC(C)C)C(=O)N[C@@H](CCCCN)C(=O)N[C@H](C(=O)N[C@@H](CC(C)C)C(=O)N[C@H](C(=O)N[C@H](C(=O)NCC(=O)N[C@@H](CC(C)C)C(=O)N1CCC[C@H]1C(=O)N[C@@H](C)C(=O)N[C@@H](CC(C)C)C(=O)N[C@H](C(=O)N[C@@H](CO)C(=O)N[C@@H](Cc1c[nH]c2ccccc12)C(=O)N[C@H](C(=O)N[C@@H](CCCCN)C(=O)N[C@@H](CCCNC(=N)N)C(=O)N[C@@H](CCCCN)C(=O)N[C@@H](CCCNC(=N)N)C(=O)N[C@@H](CCC(N)=O)C(=O)N[C@@H](CCC(N)=O)C(N)=O)[C@@H](C)CC)[C@@H](C)CC)[C@@H](C)O)[C@@H](C)O)C(C)C)C(C)C` [MELITTIN], the MIC [1] was 32 µM, the MIC [2] was 64 µM and the Activity [3] was “Active”. For the same compound, the Activity [4] was “Active” and the MIC [5] was 32 µM.

With H-WWRRWRRWW-NH2 the Activity [6] was “Toxic” and the Activity [7] was “Toxic”.

For H-RWWRRWRRWWR-NH2, the Activity [6] was “Toxic” and the Activity [7] was “Toxic”.

In the case of H-RRIRIIIRIRR-NH2, the Activity [8] is reported as “Active”, the MIC [9] is reported as 4 µM and the Activity [10] is reported as “Active”. For the same compound, the Activity [11] was “Active”, the Activity [12] was “Active” and the Activity [13] was “Active”. The Activity [14] was “Dose-dependent effect”, the inhibition [15] was “Active” and the MIC [1] was 2 µM. For the same compound, the Activity [16] was 63%, the MIC [2] was 8 µM and the Activity [17] was “Active”. For the same compound, the Activity [18] was “Active”, the inhibition [19] was 95% and the Activity [20] was “Dose-dependent effect”. For the same compound, the MIC [21] was 4 µM, the Activity [22] was “Non-Toxic” and the Activity [3] was “Not Active”. For the same compound, the Activity [23] was “Dose-dependent effect”, the “fold change (FC)” value [24] was 14 and the Activity [25] was “Active”. For the same compound, the MIC [5] was 4 µM.
